Test [1] is described as follows: Her2 expression decrease, cell viability multiplex – SKBR3 breast tumor cells, AlphaScreen, ATP viability, primary screen (AID 461).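 As to Her2 level: lower value means less Her2 protein in the cells.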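 As to viability: percent of carrier control wells set as 100% viability.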 The note with it: SKBR3 Her2 protein level, 18-24 h, measured here: SKBR3 viability, ATP luminescence, at 10 µM.
The target of test [2] is Receptor tyrosine-protein kinase erbB-2 (Homo sapiens) (UniProt P04626). The test is described as above. The note with it: 18-24 h, at 10 µM, stronger effect = lower value.
Test [3] can be described thus: reduced viability of SK-BR-3 breast cancer cells – cell-based, 24 h, human, pilot screen (AID 572;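 active = viability at or below 10% of carrier control in both of two separate runs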;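 also: compound exposure lasted between 18 and 24 h rather than exactly 24 h; 100% = carrier-treated control wells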). Particulars: SK-BR-3 viability, CellTiter-Glo luminescence, at 10 µM, stronger effect = lower value. On the technique in general: ATP-based viability assays read luminescence as a measure of living cells.
The nature of test [4]: HUVEC growth inhibition – cell-based, human, primary screen (AID 575;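 active = viability at or below 30% in both replicate assays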;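 also: 100% = median of untreated cell wells with 0.1% DMSO on each plate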). Particulars: HUVEC proliferation, CellTiter-Glo luminescence, 72 h; at 10 µM; stronger effect = lower value. The essentials:
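Test system: HUVEC primary cells. Quantity: 1250 endothelial cells in each well. Dosing: single-point 10 µM, DMSO 0.1% final. Incubation: 72 h treatment at 37 °C. Measured by: CTG luminescence. Control set: DMSO cell controls and MePR drug controls. Plate: collagen-coated 384-well format.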

A short description of test [5]: H69AR cell proliferation blockers – human, duplicate replicates, primary screen (AID 580;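 active = viability at or under a set limit in both replicates, limit being median viability minus 3 SD, cut at about 48% in these data, passing the limit was not always enough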;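 also: 100% = mean luminescence of untreated wells and 0% = no signal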). Particulars: H69AR lung tumor cells viability, ATP luminescence, 72 h; at 10 µM; stronger effect = lower value.
The nature of test [6]: MRP1 drug-resistance reversers in H69AR cells – cell-based, doxorubicin co-treatment, pilot screen (AID 601;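 active = viability loss from added drug above about 55%, and viability with drug at most 40%, in both replicates, limit read from the data, passing the limit was not always enough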). The note with it: CellTiter-Glo, 72 h, at 10 µM; for differential viability (reversal): stronger effect = higher value.
Test [7] in a line: yeast transport mutant growth inhibition pilot in 384-well plates, post-Golgi transport modulator project (AID 636; in the data active = inhibition above about 31%). Particulars: absorbance 615 nm, about 18 h, stronger effect = higher value.
A short description of test [8]: growth suppression of yeast trafficking mutant, preliminary HTS, modulators of trafficking downstream of Golgi apparatus project, 1536-format plate, OD 615 nm (AID 637; in the data active = inhibition above about 30%). Particulars: yeast transport mutant growth, absorbance 615 nm, 18 h; stronger effect = higher value.
Where [9] appears, read: H69AR cells + 2 uM doxorubicin, measured here: viability with 2 uM doxorubicin, stronger effect = lower value.
Setting [10] is: H69AR cells, compound alone cytotoxicity.

Broadly, the viability is a read-out of living cells in per cent, often relative to untreated cells. The inhibition is the drop in the measured response relative to a control, in per cent.

The structures appear in SMILES notation. Calls of active or inactive are those of the source.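 The calls were made as follows, unless noted: active = Her2 level under about 52% in both replicate screens, with viability over 70% of control (limit read from the data); inconclusive = Her2 under the limit in one screen only, or viability under 70%; inactive = Her2 level above the set limit.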

Chain of Receptor tyrosine-protein kinase erbB-2 (Homo sapiens) (P04626 whole entry, looked up): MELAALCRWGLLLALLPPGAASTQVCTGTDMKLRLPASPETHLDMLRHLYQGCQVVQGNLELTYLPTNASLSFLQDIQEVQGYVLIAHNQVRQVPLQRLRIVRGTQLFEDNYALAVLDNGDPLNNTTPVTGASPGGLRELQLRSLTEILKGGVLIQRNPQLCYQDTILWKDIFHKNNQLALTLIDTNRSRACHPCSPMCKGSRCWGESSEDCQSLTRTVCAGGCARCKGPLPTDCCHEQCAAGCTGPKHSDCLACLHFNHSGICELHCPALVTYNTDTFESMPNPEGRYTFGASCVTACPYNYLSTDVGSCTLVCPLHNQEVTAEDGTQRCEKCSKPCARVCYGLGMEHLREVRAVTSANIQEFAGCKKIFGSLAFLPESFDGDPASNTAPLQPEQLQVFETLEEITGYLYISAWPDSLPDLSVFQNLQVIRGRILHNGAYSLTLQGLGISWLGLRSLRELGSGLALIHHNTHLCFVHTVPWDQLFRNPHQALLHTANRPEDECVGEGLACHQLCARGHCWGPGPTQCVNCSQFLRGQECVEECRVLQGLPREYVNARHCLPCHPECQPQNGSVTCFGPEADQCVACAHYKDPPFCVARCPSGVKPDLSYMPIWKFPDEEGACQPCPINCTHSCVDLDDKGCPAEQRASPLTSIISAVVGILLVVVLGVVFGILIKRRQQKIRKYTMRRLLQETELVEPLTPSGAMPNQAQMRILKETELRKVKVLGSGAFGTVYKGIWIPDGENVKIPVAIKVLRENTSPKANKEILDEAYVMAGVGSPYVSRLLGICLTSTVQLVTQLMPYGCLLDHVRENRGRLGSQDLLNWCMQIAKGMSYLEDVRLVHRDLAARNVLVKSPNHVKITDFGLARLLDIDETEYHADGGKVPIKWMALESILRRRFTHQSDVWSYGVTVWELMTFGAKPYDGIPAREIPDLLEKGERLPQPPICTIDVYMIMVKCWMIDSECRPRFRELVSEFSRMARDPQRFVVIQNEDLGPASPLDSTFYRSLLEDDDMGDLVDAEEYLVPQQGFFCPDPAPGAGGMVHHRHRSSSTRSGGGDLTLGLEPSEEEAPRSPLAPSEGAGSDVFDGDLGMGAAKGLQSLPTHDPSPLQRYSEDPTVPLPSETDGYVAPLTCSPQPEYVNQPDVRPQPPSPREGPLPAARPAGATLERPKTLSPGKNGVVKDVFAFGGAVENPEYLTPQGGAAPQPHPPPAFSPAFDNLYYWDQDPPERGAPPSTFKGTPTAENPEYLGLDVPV

Consider `O=S(=O)(c1ccc2c(c1)nc1n2CCC1)N1CCOCC1`, for which the viability in test [1] was 102%; in test [3] it was 102% (inactive); in test [4] it was 102% (inactive); in test [5] it was 98.9% (inactive); in test [6] (setting [9]), 91.2%; in test [6] (setting [10]) it was 98.9%. Moreover, in test [2], the Her2 level is 87% (inactive). The differential viability (reversal) in test [6] (H69AR cells + 2 uM doxorubicin) is 7.71% (inactive). For the same compound, the inhibition is -0.26% (inactive) in test [7] and -4.44% (inactive) in test [8].
As to `CCOC(=O)N1CCC(NC(=O)CS(=O)(=O)Cc2nc(-c3ccccc3C)oc2C)CC1`, the viability in test [1] is 105%; in test [3] it was 105% (inactive); in test [4], 114% (inactive); in test [5] it was 95.7% (inactive); in test [6] (setting [9]), 100%; in test [6] (setting [10]), 95.7%. Further, in test [2], the Her2 level was 95% (inactive). In test [6] (H69AR cells + 2 uM doxorubicin), the differential viability (reversal) is -4.35% (inactive). The inhibition in test [7] was -3.73% (inactive); in test [8] it was 0.66% (inactive).
Turning to `COc1cccc(CNC(=O)C2CCN(C(=O)N(C)C)CC2)c1`, the viability in test [1] was 97.5%; in test [3], 97.5% (inactive); in test [4], 90% (inactive); in test [5], 92.2% (inactive); in test [6] (setting [9]), 92.2%; in test [6] (setting [10]), 92.2%. In test [2], the Her2 level is 118% (inactive). In test [6] (H69AR cells + 2 uM doxorubicin), the differential viability (reversal) was 0.06% (inactive). Further, the inhibition in test [7] is -0.64% (inactive); in test [8], 11.8% (inactive).
On to `O=C(CN1C(=O)c2ccccc2S1(=O)=O)NCc1ccccn1`, for which the viability was 94% in test [1]; 94% (inactive) in test [3]; 86.1% (inactive) in test [4]; 98.5% (inactive) in test [5]; 97.8% in test [6] (setting [9]); 98.5% in test [6] (setting [10]). Besides, the Her2 level in test [2] was 92% (inactive). Also, the differential viability (reversal) in test [6] (H69AR cells + 2 uM doxorubicin) is 0.67% (inactive). In addition, the values for the inhibition in test [7] and in test [8] were -1.43% (inactive) and 1.11% (inactive), respectively.
As to `CCCC1(C(=O)OCC)NC(c2ccc(N(C)C)cc2)C2C(=O)N(c3ccc(F)cc3)C(=O)C21` (stereo not given), the viability in test [1] is 90%; in test [3], 90% (inactive); in test [4], 104% (inactive); in test [5], 112% (inactive); in test [6] (setting [9]), 98.2%; in test [6] (setting [10]), 112%. The Her2 level in test [2] was 97% (inactive). Also, the differential viability (reversal) in test [6] (H69AR cells + 2 uM doxorubicin) was 13.8% (inactive). The inhibition in test [7] is 0% (inactive); in test [8], -2.67% (inactive).
As for `CNC(=O)CSc1nnc(-c2cc(C)cc(C)c2)o1`, the viability in test [1] was 94.5%; in test [3], 94.5% (inactive); in test [4], 93.4% (inactive); in test [5], 108% (inactive); in test [6] (setting [9]) it was 95.1%; in test [6] (setting [10]), 108%. The Her2 level in test [2] was 99% (inactive). In addition, the differential viability (reversal) in test [6] (H69AR cells + 2 uM doxorubicin) was 13.4% (inactive). For the same compound, the inhibition was -3.07% (inactive) in test [7] and -3.06% (inactive) in test [8].
`COc1ccc(Cc2nnc(NC(=O)Cc3cccs3)s2)cc1`: the viability in test [1] was 104%; in test [3] it was 104% (inactive); in test [4], 103% (inactive); in test [5], 106% (inactive); in test [6] (setting [9]), 101%; in test [6] (setting [10]), 106%. Besides, in test [2], the Her2 level was 112% (inactive). Further, the differential viability (reversal) in test [6] (H69AR cells + 2 uM doxorubicin) was 5.58% (inactive). Moreover, the inhibition is 0.41% (inactive) in test [7] and -4.29% (inactive) in test [8].
As to `c1ccc(-c2nnc(CN3CCC4(CC3)OCCO4)o2)cc1`, the viability in test [1] is 110%; in test [3], 110% (inactive); in test [4], 96.9% (inactive); in test [5] it was 98.7% (inactive); in test [6] (setting [9]) it was 90.2%; in test [6] (setting [10]), 98.7%. Besides, the Her2 level in test [2] was 91.5% (inactive). For the same compound, the differential viability (reversal) in test [6] (H69AR cells + 2 uM doxorubicin) is 8.52% (inactive). Besides, the inhibition is -0.79% (inactive) in test [7] and 14.5% (inactive) in test [8].
With `Cc1cc(C(=O)NCc2cccnc2)n(-c2ccccc2)n1`, the viability in test [1] is 93.5%; in test [3], 93.5% (inactive); in test [4], 102% (inactive); in test [5], 107% (inactive); in test [6] (setting [9]), 92.9%; in test [6] (setting [10]), 107%. For the same compound, in test [2], the Her2 level is 97% (inactive). Also, the differential viability (reversal) in test [6] (H69AR cells + 2 uM doxorubicin) was 14.4% (inactive). Besides, the inhibition in test [7] was -0.93% (inactive); in test [8], -6.07% (inactive).
As for `COc1ccc(-c2nnc(SCC(=O)Nc3ccc(Cl)cc3)n2C)cc1`, the viability is 82.5% in test [1]; 82.5% (inactive) in test [3]; 92.8% (inactive) in test [4]; 90.2% (inactive) in test [5]; 82.2% in test [6] (setting [9]); 90.2% in test [6] (setting [10]). Moreover, the Her2 level in test [2] is 104% (inactive). Also, the differential viability (reversal) in test [6] (H69AR cells + 2 uM doxorubicin) was 8% (inactive). Also, the inhibition is -0.93% (inactive) in test [7] and -9.21% (inactive) in test [8].
On to `CCN(CC)CCCN1C(=O)C(=O)/C(=C(/O)c2ccccc2)C1c1ccccn1` (stereo not given), for which the viability in test [1] was 96.5%; in test [3], 96.5% (inactive); in test [4] it was 111% (inactive); in test [5] it was 96% (inactive); in test [6] (setting [9]), 89.7%; in test [6] (setting [10]), 96%. Further, in test [2], the Her2 level is 100% (inactive). Besides, the differential viability (reversal) in test [6] (H69AR cells + 2 uM doxorubicin) was 6.26% (inactive). The inhibition in test [7] is -1.35% (inactive); in test [8], -4.92% (inactive).
Turning to `Cc1cc(C)c(C)c(S(=O)(=O)Nc2ccc(O)cc2)c1C`, the viability is 100% in test [1]; 100% (inactive) in test [3]; 96.6% (inactive) in test [4]; 96.8% (inactive) in test [5]; 82.7% in test [6] (setting [9]); 96.8% in test [6] (setting [10]). Moreover, in test [2], the Her2 level was 87.5% (inactive). Besides, in test [6] (H69AR cells + 2 uM doxorubicin), the differential viability (reversal) is 14.1% (inactive). Besides, the inhibition in test [7] was -4.4% (inactive); in test [8], -1.61% (inactive).
In the case of `CCOC(=O)c1[nH]c(C)c(C(=O)NCc2ccccn2)c1C`, the viability is 134% in test [1]; 134% (inactive) in test [3]; 83.4% (inactive) in test [4]; 102% (inactive) in test [5]; 96.8% in test [6] (setting [9]); 102% in test [6] (setting [10]). For the same compound, the Her2 level in test [2] is 115% (inactive). Moreover, the differential viability (reversal) in test [6] (H69AR cells + 2 uM doxorubicin) is 4.79% (inactive). Also, the inhibition in test [7] was -5.07% (inactive); in test [8], 9.37% (inactive).
In the case of `COc1ccc(C2=Nn3c(nnc3-c3ccccc3)SC2)cc1OC`, the viability in test [1] was 124%; in test [3], 124% (inactive); in test [4] it was 78.1% (inactive); in test [5], 81.7% (inactive); in test [6] (setting [9]), 79.3%; in test [6] (setting [10]), 81.7%. Further, the Her2 level in test [2] was 101% (inactive). In addition, the differential viability (reversal) in test [6] (H69AR cells + 2 uM doxorubicin) was 2.4% (inactive). Moreover, the inhibition in test [7] was -4.47% (inactive); in test [8] it was 5.65% (inactive).
On to `CC(=O)c1cnc2cc(-c3ccccc3)nn2c1C`, for which the viability in test [1] is 91.5%; in test [3] it was 91.5% (inactive); in test [4], 91.4% (inactive); in test [5], 103% (inactive); in test [6] (setting [9]) it was 83.1%; in test [6] (setting [10]), 103%. Moreover, in test [2], the Her2 level is 110% (inactive). The differential viability (reversal) in test [6] (H69AR cells + 2 uM doxorubicin) is 19.5% (inactive). The inhibition was 0% (inactive) in test [7] and -10.7% (inactive) in test [8].
With `CC1CCN(C(=O)CSc2nnc(-c3ccc(S(=O)(=O)N4CCOCC4)cc3)n2C)CC1`, the viability in test [1] was 108%; in test [3] it was 108% (inactive); in test [4], 93.7% (inactive); in test [5] it was 88.3% (inactive); in test [6] (setting [9]), 93.1%; in test [6] (setting [10]) it was 88.3%. Moreover, the Her2 level in test [2] was 109% (inactive). For the same compound, in test [6] (H69AR cells + 2 uM doxorubicin), the differential viability (reversal) was -4.8% (inactive). The inhibition in test [7] is -4.4% (inactive); in test [8], -2.62% (inactive).

Values taken from PubChem BioAssay.
